# Experimental data reported in ChEMBL document CHEMBL1240328, “Selective compounds define Hsp90 as a major inhibitor of apoptosis in small-cell lung cancer” (Nat Chem Biol, 2007).
# Activity calls are given as the source filed them.
# Legend:
# [1] = target: Heat shock protein HSP 90-beta (Homo sapiens) (UniProt P08238); assay: Inhibition of HSP90-mediated proliferation of human NCI-H510 cells at 0.3 to 0.5 uM after 72 to 96 hrs by intracellular ATP level assay
# [2] = Drug level in tumor of human NCI-N417 cell-xenograft athymic mouse model at 75 mg/kg, ip administered as single dose after 3 hrs by HPLC/MS/MS analysis; type: ADME, organism-based, Neoplasm; design: dose 75 mg/kg, route intraperitoneal; conditions: in vivo
# Method in brief: (§1)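 Nude mice bearing NCI-N417 xenografts received a single i.p. dose of 75 mg kg–1. Animals (n = 3) were killed at set times from 3 to 36 h. Tumors and brains were harvested and halved, and tumor drug content was quantified by HPLC/MS/MS.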
# [3] = target: Heat shock protein HSP 90-beta (Homo sapiens) (UniProt P08238); assay: Inhibition of HSP90 in chemo-resistant human WBA cells at 100 uM after 24 hrs by fluorescence polarization assay; type: cell-based
# Method in brief: (§2)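 Competitive fluorescence polarization in lysates of H69AR, SKI-AC3 and WBA cells, prepared in HFB buffer pH 7.3 and normalized to Hsp90. Tracer was 3 nM Cy3B-geldanamycin, with incubation for 24 h at 4 °C. EC50 was defined as 50% tracer displacement.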
# [4] = Drug level in tumor of human NCI-N417 cell-xenograft athymic mouse model at 75 mg/kg, ip administered as single dose after 12 hrs by HPLC/MS/MS analysis; type: ADME, organism-based, Neoplasm; design: dose 75 mg/kg, route intraperitoneal; conditions: in vivo
# Method in brief: as §1
# [5] = system: NCI-H417; assay: Anticancer activity against human NCI-N417 cells xenografted in athymic mouse assessed as tumor growth inhibition at nontoxic dose administered ip daily for 5 consecutive days measured on day 20 post tumor implantation; type: functional, organism-based
# Method in brief: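 Nude athymic mice (n = 4) bearing NCI-N417 tumors of V = 50–90 mm3 were dosed i.p. and tumor growth was monitored. Results are given as mean ± s.d.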
# [6] = target: Heat shock protein HSP 90-beta (Homo sapiens) (UniProt P08238); assay: Inhibition of HSP90-mediated proliferation of human NCI-H146 cells at 0.3 to 0.5 uM after 72 to 96 hrs by intracellular ATP level assay
# [7] = target: Heat shock protein HSP 90-beta (Homo sapiens) (UniProt P08238); assay: Inhibition of HSP90-mediated proliferation of human NCI-H187 cells at 0.3 to 0.5 uM after 72 to 96 hrs by intracellular ATP level assay
# [8] = system: NCI-H417; assay: Anticancer activity against human NCI-N417 cells xenografted in ip dosed athymic mouse assessed as decrease in tumor Akt activity administered daily for 5 consecutive days measured after 12 hrs post last dose by immunohistochemistry; type: functional, organism-based
# Method in brief: (§3)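 Nude athymic (nu/nu) mice carrying NCI-N417 xenografts (cells injected with Matrigel), treated once tumors were 7–9 mm in diameter. Dosing was five consecutive daily i.p. doses of 100 mg kg–1, and mice were killed 12 h after the last dose (n = 2). Tumors were analyzed by immunohistochemistry for cleaved caspase-3, Ki-67 and p-Akt, with vehicle-treated tumors as comparison.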
# [9] = target: Heat shock protein HSP 90-beta (Homo sapiens) (UniProt P08238); assay: Inhibition of HSP90-mediated proliferation of human SKBR3cells after 72 hrs by sulforhodamine B assay
# [10] = Drug level in tumor of human NCI-N417 cell-xenograft athymic mouse model at 75 mg/kg, ip administered as single dose after 24 hrs by HPLC/MS/MS analysis; type: ADME, organism-based, Neoplasm; design: dose 75 mg/kg, route intraperitoneal; conditions: in vivo
# Method in brief: as §1
# [11] = target: Heat shock protein HSP 90-beta (Homo sapiens) (UniProt P08238); assay: Inhibition of HSP90-mediated antiapoptotic activity in human H69AR cells assessed as induction of cell growth arrest at 10 after 96 hrs by propidium iodide staining-based flow cytometry
# [12] = target: Heat shock protein HSP 90-beta (Homo sapiens) (UniProt P08238); assay: Binding affinity to HSP90 in human NCI-H146 cells after 24 hrs by fluorescence polarization assay; type: cell-based
# [13] = system: NCI-H417; assay: Anticancer activity against human NCI-N417 cells xenografted in athymic mouse assessed as decrease in tumor Akt activity at 75 mg/kg, ip administered daily for 5 consecutive days measured after 6 hrs post last dose by immunohistochemistry; type: functional, organism-based; design: dose 75 mg/kg
# [14] = target: Heat shock protein HSP 90-beta (Homo sapiens) (UniProt P08238); assay: Binding affinity to HSP90 in human NCI-H209 cells after 24 hrs by fluorescence polarization assay; type: cell-based
# [15] = target: Heat shock protein HSP 90-beta (Homo sapiens) (UniProt P08238); assay: Inhibition of HSP90-mediated proliferation of human NCI-N417 cells at 0.3 to 0.5 uM after 72 to 96 hrs by sulforhodamine B assay; type: cell-based; conditions: NCI-H417
# [16] = target: Heat shock protein HSP 90-beta (Homo sapiens) (UniProt P08238); assay: Inhibition of HSP90-mediated proliferation of human NCI-H69 cells at 0.3 to 0.5 uM after 72 to 96 hrs by intracellular ATP level assay
# [17] = target: Heat shock protein HSP 90-beta (Homo sapiens) (UniProt P08238); assay: Inhibition of HSP90-mediated proliferation of human NCI-H209 cells at 0.3 to 0.5 uM after 72 to 96 hrs by intracellular ATP level assay
# [18] = target: Heat shock protein HSP 90-beta (Homo sapiens) (UniProt P08238); assay: Binding affinity to HSP90 in human NCI-H69 cells after 24 hrs by fluorescence polarization assay
# [19] = system: NCI-H417; assay: Anticancer activity against human NCI-N417 cells xenografted in ip dosed athymic mouse assessed as tumor caspase-3 cleavage administered daily for 5 consecutive days measured after 12 hrs post last dose by immunohistochemistry; type: functional, organism-based
# Method in brief: as §3
# [20] = target: Heat shock protein HSP 90-beta (Homo sapiens) (UniProt P08238); assay: Binding affinity to HSP90 in human NCI-H187 cells after 24 hrs by fluorescence polarization assay
# [21] = target: Heat shock protein HSP 90-beta (Homo sapiens) (UniProt P08238); assay: Binding affinity to HSP90 in human SKBR3 cells after 24 hrs by fluorescence polarization assay; conditions: SK-BR-3
# [22] = target: Heat shock protein HSP 90-beta (Homo sapiens) (UniProt P08238); assay: Inhibition of HSP90-mediated antiapoptotic activity in human SKI-AC3 cells assessed as induction of cell growth arrest at 10 after 96 hrs by propidium iodide staining-based flow cytometry
# [23] = target: Heat shock protein HSP 90-beta (Homo sapiens) (UniProt P08238); assay: Inhibition of HSP90-mediated proliferation of human NCI-H526 cells at 0.3 to 0.5 uM after 72 to 96 hrs by sulforhodamine B assay; type: cell-based
# [24] = Drug level in tumor of human NCI-N417 cell-xenograft athymic mouse model at 75 mg/kg, ip administered as single dose after 6 hrs by HPLC/MS/MS analysis; type: ADME, organism-based, Neoplasm; design: dose 75 mg/kg, route intraperitoneal; conditions: in vivo
# Method in brief: as §1
# [25] = target: Heat shock protein HSP 90-beta (Homo sapiens) (UniProt P08238); assay: Binding affinity to HSP90 in human NCI-N417 cells after 24 hrs by fluorescence polarization assay; type: cell-based; conditions: NCI-H417
# [26] = system: NCI-H417; assay: Anticancer activity against human NCI-N417 cells xenografted in athymic mouse assessed as decrease in tumor Akt activity at 75 mg/kg, ip administered as single dose measured after 36 hrs post dose by Western blot
# [27] = target: Heat shock protein HSP 90-beta (Homo sapiens) (UniProt P08238); assay: Binding affinity to HSP90 in human NCI-H510 cells after 24 hrs by fluorescence polarization assay; type: cell-based
# [28] = target: Heat shock protein HSP 90-beta (Homo sapiens) (UniProt P08238); assay: Binding affinity to HSP90 in human NCI-H526 cells after 24 hrs by fluorescence polarization assay; type: cell-based
# [29] = target: Heat shock protein HSP 90-beta (Homo sapiens) (UniProt P08238); assay: Inhibition of HSP90 in chemo-resistant human H69AR cells at 100 uM after 24 hrs by fluorescence polarization assay; type: cell-based
# Method in brief: as §2
# [30] = target: Heat shock protein HSP 90-beta (Homo sapiens) (UniProt P08238); assay: Inhibition of HSP90 in chemo-resistant human SKI-AC3 cells at 100 uM after 24 hrs by fluorescence polarization assay; type: cell-based
# Method in brief: as §2
# [31] = target: Heat shock protein HSP 90-beta (Homo sapiens) (UniProt P08238); assay: Inhibition of HSP90-mediated antiapoptotic activity in human WBA cells assessed as induction of cell growth arrest at 10 after 96 hrs by propidium iodide staining-based flow cytometry
# [32] = Drug level in tumor of human NCI-N417 cell-xenograft athymic mouse model at 75 mg/kg, ip administered as single dose after 8 hrs by HPLC/MS/MS analysis; type: ADME, organism-based, Neoplasm; design: dose 75 mg/kg, route intraperitoneal; conditions: in vivo
# Method in brief: as §1
# [33] = Drug level in tumor of human NCI-N417 cell-xenograft athymic mouse model at 75 mg/kg, ip administered as single dose after 36 hrs by HPLC/MS/MS analysis; type: ADME, organism-based, Neoplasm; design: dose 75 mg/kg, route intraperitoneal; conditions: in vivo
# Method in brief: as §1
# Heat shock protein HSP 90-beta (Homo sapiens), sequence (P08238 whole entry): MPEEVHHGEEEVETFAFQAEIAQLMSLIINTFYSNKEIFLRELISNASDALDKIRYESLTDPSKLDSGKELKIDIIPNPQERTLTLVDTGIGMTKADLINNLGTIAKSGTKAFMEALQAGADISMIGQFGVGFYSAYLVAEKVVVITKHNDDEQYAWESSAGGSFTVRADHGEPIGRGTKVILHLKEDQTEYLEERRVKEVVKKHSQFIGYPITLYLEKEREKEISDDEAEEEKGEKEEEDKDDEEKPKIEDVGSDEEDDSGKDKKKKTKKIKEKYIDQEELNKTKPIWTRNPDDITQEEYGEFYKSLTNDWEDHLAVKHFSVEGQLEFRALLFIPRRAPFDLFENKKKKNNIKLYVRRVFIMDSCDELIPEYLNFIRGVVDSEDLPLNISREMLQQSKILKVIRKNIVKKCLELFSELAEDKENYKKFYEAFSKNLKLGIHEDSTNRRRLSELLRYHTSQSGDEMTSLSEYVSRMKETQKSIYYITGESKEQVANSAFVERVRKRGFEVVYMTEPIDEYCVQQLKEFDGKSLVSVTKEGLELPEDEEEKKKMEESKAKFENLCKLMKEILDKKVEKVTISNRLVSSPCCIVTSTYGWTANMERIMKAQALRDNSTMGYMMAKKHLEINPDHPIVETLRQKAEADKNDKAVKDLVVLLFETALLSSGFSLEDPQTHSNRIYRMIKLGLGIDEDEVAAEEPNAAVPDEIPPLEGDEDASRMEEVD
smiles,measurement,setting,value
CC(C)NCCCn1c(Sc2cc3c(cc2I)OCO3)nc2c(N)ncnc21 [PU-H71],inhibition,[1],50%
same,Drug uptake,[2],Active
same,inhibition,[3],Active
same,Drug uptake,[4],Active
same,inhibition,[5],Active
same,inhibition,[6],50%
same,inhibition,[7],50%
same,inhibition,[8],Dose-dependent effect
same,inhibition,[9],Active
same,Drug uptake,[10],Active
same,Activity,[11],Active
same,Activity,[12],Active
same,Activity,[13],Active
same,Activity,[14],Active
same,inhibition,[15],50%
same,inhibition,[16],50%
same,inhibition,[17],50%
same,Activity,[18],Active
same,Activity,[19],Dose-dependent effect
same,Activity,[20],Active
same,Activity,[21],Active
same,Activity,[22],Active
same,inhibition,[23],50%
same,Drug uptake,[24],Active
same,Activity,[25],Active
same,Activity,[26],Active
same,Activity,[27],Active
same,Activity,[28],Active
same,inhibition,[29],Active
same,inhibition,[30],Active
same,Activity,[31],Active
same,Drug uptake,[32],Active
same,Drug uptake,[33],Active
